{"data": "Measured values from different studies"}
{"Structure (SMILES)": "CC[C@H](C)[C@@H]([C@@H](CC(=O)N1CCC[C@H]1[C@H](OC)[C@@H](C)C(=O)N[C@@H](Cc1ccccc1)C(=O)O)OC)N(C)C(=O)[C@@H](NC(=O)[C@H](C(C)C)N(C)C(=O)CCc1cn(CCOCCOCCOCCOCC(=O)NCc2ccc(CN3C(=O)[C@H]4CC(=O)N[C@H](C(=O)O)CC(=O)NCC(=O)N[C@@H](CCCNC(=N)N)C(=O)NC[C@H]3C(=O)N4)cc2)nn1)C(C)C", "tested on": "M21", "effect on": "cell growth or viability", "technique": "MTT", "time": "72 h", "endpoint": "IC50", "value": "> 1000 nM"}
{"Structure (SMILES)": "O=C1[O][Pt]2([NH][C@@H]3CCCC[C@H]3[NH]2)[O]C1=O", "tested on": "HD-MB03", "effect on": "cell growth or viability", "time": "7 days", "endpoint": "IC50", "value": "2330 nM"}
{"Structure (SMILES)": "O=C(Nc1cccc(-c2cc(C(=O)O)no2)c1)Nc1ccc(Cl)c(Cl)c1", "tested on": "Mycobacteroides chelonae", "effect on": "microbial growth", "technique": "broth dilution", "strain": "ATCC35752", "time": "48 h", "endpoint": "MIC", "value": "> 64 µg/mL"}
{"Structure (SMILES)": "CC(C)c1ccc(/C=C/c2nc3ccccc3c(=O)n2-c2cccc(O)c2)cc1", "tested on": "Enterococcus faecium", "effect on": "microbial growth", "technique": "broth dilution", "strain": "NCTC7171", "endpoint": "MIC", "value": "> 128 µg/mL"}
{"Structure (SMILES)": "COC(=O)c1cc(-c2cccc(NC(=O)Nc3cccc(F)c3)c2)on1", "tested on": "Mycobacteroides chelonae", "effect on": "microbial growth", "technique": "broth dilution", "strain": "ATCC35752", "time": "48 h", "endpoint": "MIC", "value": "> 64 µg/mL"}
{"Structure (SMILES)": "O=c1c2ccccc2nc(/C=C/c2ccc([N+](=O)[O-])cc2)n1-c1ccccc1O", "tested on": "Enterococcus faecium", "effect on": "microbial growth", "technique": "broth dilution", "strain": "NCTC7171", "endpoint": "MIC", "value": "> 128 µg/mL"}
{"Structure (SMILES)": "O=C(NOC[C@H](O)CO)c1ccc(F)c(F)c1Nc1ccc(I)cc1F", "tested on": "MB002", "effect on": "cell growth or viability", "time": "7 days", "endpoint": "IC50", "value": "> 10000 nM"}
{"Structure (SMILES)": "COc1ccc(/C=C/c2nc3ccccc3c(=O)n2-c2cccc(O)c2)cc1", "tested on": "Enterococcus faecium", "effect on": "microbial growth", "technique": "broth dilution", "strain": "NCTC7171", "endpoint": "MIC", "value": "64 µg/mL"}
{"Structure (SMILES)": "COC(=O)c1cc(-c2cccc(NC(=S)NC3CCCCC3)c2)on1", "tested on": "Mycobacteroides chelonae", "effect on": "microbial growth", "technique": "broth dilution", "strain": "ATCC35752", "time": "48 h", "endpoint": "MIC", "value": "> 64 µg/mL"}
{"Structure (SMILES)": "C#Cc1ccc(/C=C/c2nc3ccccc3c(=O)n2-c2cccc(O)c2)cc1", "tested on": "Enterococcus faecium", "effect on": "microbial growth", "technique": "broth dilution", "strain": "NCTC7171", "endpoint": "MIC", "value": "32 µg/mL"}
{"Structure (SMILES)": "COC(=O)c1cc(-c2cccc(NC(=S)Nc3ccc(OC)cc3)c2)on1", "tested on": "Mycobacteroides chelonae", "effect on": "microbial growth", "technique": "broth dilution", "strain": "ATCC35752", "time": "48 h", "endpoint": "MIC", "value": "> 64 µg/mL"}
{"Structure (SMILES)": "Cc1ccc(-c2nc3ccc(C)cn3c2CC(=O)N(C)C)cc1", "tested on": "Mycobacteroides chelonae", "effect on": "microbial growth", "time": "72 h", "endpoint": "MIC", "value": "> 50 µM"}
